Experimental data published in ChEMBL document CHEMBL1147862, “Studies on synthesis and pharmacological activities of 3,6-disubstituted-1,2,4-triazolo[3,4-b]-1,3,4-thiadiazoles and their dihydro analogues” (2007).

Tests used:
Type in all cases: functional
Bacillus subtilis [1] = experiment: Antibacterial activity against Bacillus subtilis at 20 ug/ml by agar plate diffusion technique; conditions: read-out: IZ
Escherichia coli [2] = experiment: Antibacterial activity against Escherichia coli at 20 ug/ml by agar plate diffusion technique; conditions: read-out: IZ
Escherichia coli [3] = experiment: Antibacterial activity against Escherichia coli at 30 ug/ml by agar plate diffusion technique; conditions: read-out: IZ
Bacillus subtilis [4] = experiment: Antibacterial activity against Bacillus subtilis at 10 ug/ml by agar plate diffusion technique; conditions: read-out: IZ
Bacillus subtilis [5] = experiment: Antibacterial activity against Bacillus subtilis at 30 ug/ml by agar plate diffusion technique; conditions: read-out: IZ
Pseudomonas aeruginosa [6] = experiment: Antibacterial activity against Pseudomonas aeruginosa at 30 ug/ml by agar plate diffusion technique; conditions: read-out: IZ
Aspergillus niger [7] = experiment: Antifungal activity against Aspergillus niger at 30 ug/ml by paper disc method; conditions: read-out: IZ
Aspergillus niger [8] = experiment: Antifungal activity against Aspergillus niger at 10 ug/ml by paper disc method; conditions: read-out: IZ
Mus musculus [9] = experiment: Analgesic activity in Swiss mouse assessed as increase in reaction time at 20 mg/kg, po after 30 mins by Eddy's hot plate technique
Procedure, shortened: (§1)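 Swiss mice of either sex, 25–35 g, placed one at a time on a hot plate held at 55 °C. End point is paw licking or jumping, whichever comes first, with a 15 s cut-off to avoid paw injury. Reaction time is recorded and reported as percent increase in reaction time.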

Mus musculus [10] = experiment: Analgesic activity in Swiss mouse assessed as increase in reaction time at 20 mg/kg, po after 90 mins by Eddy's hot plate technique; procedure, shortened: as §1
Rattus norvegicus [11] = experiment: Antiinflammatory activity in Wistar Albino rat assessed as inhibition of carrageenan-induced paw oedema at 20 mg/kg after 1 hr relative to control
Procedure, shortened: (§2)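 Wistar albino rats, 150–200 g, six per group, dosed orally with a 20 mg/kg suspension; control gets 0.1 ml 1% gum acacia. After 30 min, 0.1 ml 1% carrageenan in saline is injected subplantar into the right hind paw. Paw volume is read by plethysmograph at 0–4 h. Inhibition = 100(1 − Vtest/Vcontrol) on mean volume increase.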

Candida albicans [12] = experiment: Antifungal activity against Candida albicans at 30 ug/ml by paper disc method; conditions: read-out: IZ
Candida albicans [13] = experiment: Antifungal activity against Candida albicans at 20 ug/ml by paper disc method; conditions: read-out: IZ
Rattus norvegicus [14] = experiment: Antiinflammatory activity in Wistar Albino rat assessed as inhibition of carrageenan-induced paw oedema at 20 mg/kg after 2 hrs relative to control; procedure, shortened: as §2
Pseudomonas aeruginosa [15] = experiment: Antibacterial activity against Pseudomonas aeruginosa at 10 ug/ml by agar plate diffusion technique; conditions: read-out: IZ
Rattus norvegicus [16] = experiment: Antiinflammatory activity in Wistar Albino rat assessed as inhibition of carrageenan-induced paw oedema at 20 mg/kg after 4 hrs relative to control; procedure, shortened: as §2
Rattus norvegicus [17] = experiment: Antiinflammatory activity in Wistar Albino rat assessed as inhibition of carrageenan-induced paw oedema at 20 mg/kg after 3 hrs relative to control; procedure, shortened: as §2
Candida albicans [18] = experiment: Antifungal activity against Candida albicans at 10 ug/ml by paper disc method; conditions: read-out: IZ
Staphylococcus aureus [19] = experiment: Antibacterial activity against Staphylococcus aureus at 20 ug/ml by agar plate diffusion technique; conditions: read-out: IZ
Aspergillus niger [20] = experiment: Antifungal activity against Aspergillus niger at 20 ug/ml by paper disc method; conditions: read-out: IZ
Pseudomonas aeruginosa [21] = experiment: Antibacterial activity against Pseudomonas aeruginosa at 20 ug/ml by agar plate diffusion technique; conditions: read-out: IZ
Staphylococcus aureus [22] = experiment: Antibacterial activity against Staphylococcus aureus at 30 ug/ml by agar plate diffusion technique; conditions: read-out: IZ
Escherichia coli [23] = experiment: Antibacterial activity against Escherichia coli at 10 ug/ml by agar plate diffusion technique; conditions: read-out: IZ
Staphylococcus aureus [24] = experiment: Antibacterial activity against Staphylococcus aureus at 10 ug/ml by agar plate diffusion technique; conditions: read-out: IZ
Mus musculus [25] = experiment: Analgesic activity in Swiss mouse assessed as increase in reaction time at 20 mg/kg, po after 60 mins by Eddy's hot plate technique; procedure, shortened: as §1

| Structure (SMILES) | zone of inhibition at 20 µg/mL (Bacillus subtilis [1]) [mm] | zone of inhibition at 20 µg/mL (Escherichia coli [2]) [mm] | zone of inhibition at 30 µg/mL (Escherichia coli [3]) [mm] | zone of inhibition at 10 µg/mL (Bacillus subtilis [4]) [mm] | zone of inhibition at 30 µg/mL (Bacillus subtilis [5]) [mm] | zone of inhibition at 30 µg/mL (Pseudomonas aeruginosa [6]) [mm] | zone of inhibition at 30 µg/mL (Aspergillus niger [7]) [mm] | zone of inhibition at 10 µg/mL (Aspergillus niger [8]) [mm] | Activity (Mus musculus [9]) [%] | Activity (Mus musculus [10]) [%] | inhibition in vivo at 20 mg/kg (Rattus norvegicus [11]) [%] | zone of inhibition at 30 µg/mL (Candida albicans [12]) [mm] | zone of inhibition at 20 µg/mL (Candida albicans [13]) [mm] | inhibition in vivo at 20 mg/kg (Rattus norvegicus [14]) [%] | zone of inhibition at 10 µg/mL (Pseudomonas aeruginosa [15]) [mm] | inhibition in vivo at 20 mg/kg (Rattus norvegicus [16]) [%] | inhibition in vivo at 20 mg/kg (Rattus norvegicus [17]) [%] | zone of inhibition at 10 µg/mL (Candida albicans [18]) [mm] | zone of inhibition at 20 µg/mL (Staphylococcus aureus [19]) [mm] | zone of inhibition at 20 µg/mL (Aspergillus niger [20]) [mm] | other results |
| --- | --- | --- | --- | --- | --- | --- | --- | --- | --- | --- | --- | --- | --- | --- | --- | --- | --- | --- | --- | --- | --- |
| Cc1occc1-c1nnc2n1NC(c1ccc([N+](=O)[O-])o1)S2 (stereo not given) | 11.5 | 11 | 16.9 | 6.25 | 17.2 | 17.1 | 15.3 | 5.48 | 5.34 | 26.85 | 15.6 | 15.8 | 11.1 | 18.1 | 6.12 | 24.9 | 22.8 | 5.89 | 11.5 | 10.4 | zone of inhibition at 20 µg/mL (Pseudomonas aeruginosa [21]): 11.8 mm; zone of inhibition at 30 µg/mL (Staphylococcus aureus [22]): 17.5 mm; zone of inhibition at 10 µg/mL (Escherichia coli [23]): 5.78 mm; zone of inhibition at 10 µg/mL (Staphylococcus aureus [24]): 6.11 mm; Activity (Mus musculus [25]): 15.68% |
| Cc1occc1-c1nnc2sc(-c3ccnc4ccccc34)nn12 | 14.1 | 15.3 | 19.4 | 8.14 | 19.8 | 19.1 | 19.6 | 6.14 | 5.62 | 19.24 | 12.5 | 19.2 | 11 | 17.1 | 8.17 | 23.4 | 20.3 | 5.78 | 14.1 | 12 | zone of inhibition at 20 µg/mL (Pseudomonas aeruginosa [21]): 14.2 mm; zone of inhibition at 30 µg/mL (Staphylococcus aureus [22]): 19.1 mm; zone of inhibition at 10 µg/mL (Escherichia coli [23]): 8.74 mm; zone of inhibition at 10 µg/mL (Staphylococcus aureus [24]): 8.16 mm; Activity (Mus musculus [25]): 10.24% |
| COc1ccc(Cl)c(-c2nnc3sc(-c4cc(O)nc(O)c4)nn23)c1 | 8.38 | 8 | 13.2 | 4.7 | 13.8 | 13.3 | 13.6 | 4.82 | 5.68 | 26.14 | 8.35 | 15 | 7.15 | 14.2 | 4.84 | 23.4 | 21 | 4.14 | 8.82 | 8.06 | zone of inhibition at 20 µg/mL (Pseudomonas aeruginosa [21]): 9.06 mm; zone of inhibition at 30 µg/mL (Staphylococcus aureus [22]): 13.7 mm; zone of inhibition at 10 µg/mL (Escherichia coli [23]): 4.18 mm; zone of inhibition at 10 µg/mL (Staphylococcus aureus [24]): 4.57 mm; Activity (Mus musculus [25]): 15.18% |
| COc1ccc(Cl)c(-c2nnc3n2NC(c2ccc[nH]2)S3)c1 (stereo not given) | 4 | 7.9 | 14.3 | 1.67 | 8.33 | 8 | 12.3 | 4.89 | 4.86 | 21.1 | 12.8 | 13.4 | 8.82 | 15.2 | 1.33 | 20.6 | 18.4 | 4.61 | 4.33 | 9.17 | zone of inhibition at 20 µg/mL (Pseudomonas aeruginosa [21]): 4.33 mm; zone of inhibition at 30 µg/mL (Staphylococcus aureus [22]): 8.33 mm; zone of inhibition at 10 µg/mL (Escherichia coli [23]): 4.71 mm; zone of inhibition at 10 µg/mL (Staphylococcus aureus [24]): 1.33 mm; Activity (Mus musculus [25]): 14.48% |
